Screening data (PubChem BioAssay)
Rows were chosen to be rich in hits. Some 4.3% of all compounds tested hit in one or more screens of this group.
STAT1 activator: STAT1 signaling activation. NIH 3T3 STAT1-luciferase reporter, IFN-gamma, luminescence; 100% = IFN-gamma alone, no compound. activation (% of control), % at 5.5 µM. 200,000 compounds, 2.6% hits;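 active = activation above the screen-wide mean activation plus 3 SD, cut at about 130% in these data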;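 note: raw ratio to IFN-gamma control signal so 100% means no change and 0% no light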
APP 5'UTR act: APP 5'UTR luciferase reporter activation | SH-SY5Y APP 5'UTR luciferase reporter, luminescence; zero percent = DMSO vehicle wells | activation, % at 2 µM | 190,000 compounds, 1% hits | AID 1276;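 active = activation above a set limit, based on mean plus 3 SD of controls, cut at about 140% in these data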
FLuc stim CS: affects firefly luciferase, flagging false hits in luciferase stimulation screens; ATPlite luciferase biochemical, luminescence, 10 min; 0 = ATP-free wells, 1 = DMSO control; 200,000 tested, under 10 active; activation factor at 10 µM;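 active = luciferase activation factor, scaled between plate controls, of at least 2 with compound at 10 µM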
Target sequence (P08659 whole entry, looked up): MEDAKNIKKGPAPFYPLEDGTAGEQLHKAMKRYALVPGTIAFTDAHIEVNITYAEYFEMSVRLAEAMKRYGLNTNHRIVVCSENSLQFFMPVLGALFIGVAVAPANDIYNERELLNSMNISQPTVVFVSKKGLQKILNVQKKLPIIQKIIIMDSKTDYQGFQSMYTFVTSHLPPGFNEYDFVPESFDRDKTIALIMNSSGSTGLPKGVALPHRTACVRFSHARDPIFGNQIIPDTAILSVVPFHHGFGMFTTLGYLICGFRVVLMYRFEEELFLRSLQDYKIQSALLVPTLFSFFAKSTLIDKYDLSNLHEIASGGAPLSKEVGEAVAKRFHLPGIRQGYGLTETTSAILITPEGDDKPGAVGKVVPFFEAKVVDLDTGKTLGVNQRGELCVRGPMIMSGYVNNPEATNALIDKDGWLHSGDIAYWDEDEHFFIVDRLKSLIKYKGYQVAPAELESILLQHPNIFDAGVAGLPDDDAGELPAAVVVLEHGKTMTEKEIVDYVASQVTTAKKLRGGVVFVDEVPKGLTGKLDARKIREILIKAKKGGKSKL
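System: luciferase plus luciferin reagent, cell-free; medium: PBS as buffer for the ATP substrate; dosing: test compounds dosed from 2 mM stocks in 100% DMSO; timing: 10 min post-reagent at room temperature; measured by: luminescence measurement of luciferase light output; evaluation: luciferase activation, seen as luminescence increase over controls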
FLuc inhib CS: Photinus pyralis luciferase inhibition counter-screen | ATPLite firefly luciferase biochemical luminescence, 10 min | P08659 | AID 1006 | inhibition, % at 10 µM | 200,000 compounds, 1.5% hits;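 active = inhibition above about 50% when tested at 10 µM, limit read from the data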
NF-kB neuron act: NF-kB expression increase, human neuronal cells. NF-kB reporter expression; hits give high values. fold change at 12.5 µM. 190,000 compounds, 1.6% hits. AID 1239; in the data active = fold change above about 3.3
Active calls of the source: *; . = no result given.

SMILES	STAT1 activator	APP 5'UTR act	FLuc stim CS	FLuc inhib CS	NF-kB neuron act
CCCCCCOc1ccc(CN2CCN(C)CC2)cc1	109.6	143.9*	0.9	12.1	1.05
Cc1cc(C(=O)N=Nc2c(O)n(C)c3ccccc23)c(C)o1	129.0*	76.0	0.8	24.1	2.25
O=C1NC(=O)N(CCNc2ncc(C(F)(F)F)cc2Cl)C(=O)C1Cc1ccc(Cl)cc1 (stereo unspecified)	106.7	13.6	1.1	-7.6	1.14
COc1ccc(C)cc1NC(=O)c1c(C)nn(Cc2ccccc2)c1Cl	99.3	14.3	1.1	-6.4	1.2
O=c1[nH]c(=S)[nH]c(O)c1N=Nc1cc2c(cc1[N+](=O)[O-])OCO2	95.0	-13.0	0.9	7.9	1.13
Cc1ccc(-n2c(O)c(C=Nc3ccccc3N)c(=O)[nH]c2=O)cc1C	136.6*	135.2*	1	-0.5	2.68
CNC(=O)Oc1ccc(-c2cn3cc(Cl)ccc3n2)cc1	90.1	130.9	0.1	93.2*	13.5*
CC(/C=N/NC(=O)c1n[nH]c2c1CCC2)=C\c1ccccc1	121.8	-94.3	0.5	52.7*	6.88*
O=C(N/N=C/C1C(=O)NC(=S)N(c2ccccc2)C1=O)c1cc(Br)c(O)c(Br)c1 (stereo unspecified)	102.9	3.0	1	0.8	0.97
Cc1cc(C(=O)CS(=O)(=O)c2ccccc2)cc(C)c1OC(=O)N(C)C	123.9	50.0	0.2	77.9*	1.96
COc1ccc(C(=O)C23CN4CN(CN(C4)C2)C3)cc1	97.9	11.3	1.1	-5.8	1.04
CCCC(=O)NC(Oc1ccc(C(C)=O)cc1)C(Cl)(Cl)Cl (stereo unspecified)	103.2	5.2	1	-3.9	1.09
CCN1CCN(Cc2ccc(C)cc2)CC1	96.9	-17.1	1.1	-9.6	1.31
COc1ccc(-c2cc(=Nc3cccc(C(=O)O)c3)c3cc(C)ccc3o2)cc1	136.0*	138.6*	0.6	40.1	2.25
O=c1[nH]c(=S)[nH]c(O)c1N=Nc1ccc(OC(F)F)cc1	147.2*	94.8	0.4	56.8*	1.16
COc1ccc(N=Nc2c(O)[nH]c(=S)[nH]c2=O)cc1	127.3	58.4	0.4	59.0*	2.12
CSc1ncc(/C=C2/C(=O)NC(=O)N(c3ccc(Cl)cc3)C2=O)cn1	98.2	6.6	1.1	-13.0	1.3
Cc1cc(C=C2C(=O)NC(=S)NC2=O)c(C)n1-c1ccc2c(c1)OCO2	105.0	-8.6	0.6	38.9	1.31
CN1CC(C(=O)c2ccccc2)C(C(=O)c2ccccc2)C1 (stereo unspecified)	124.8	81.6	1.1	-6.6	4.33*
O=c1[nH]c(O)c(N=Nc2ccc3c(c2)OCCO3)c(=O)[nH]1	61.3	34.2	0.3	69.1*	1.06
CN1CC(C(=O)c2ccc(Cl)cc2)C(c2ccc(N(C)C)cc2)C1 (stereo unspecified)	99.6	-3.8	1.1	-6.3	1.24
Cc1ccc(CN2C3CCCC2CC(NC(=S)NCc2ccccc2)C3)cc1 (stereo unspecified)	101.4	1.9	1	4.4	0.83
CN(C)C(=O)Oc1ccc(OCc2nc3ccccc3[nH]2)cc1	103.4	88.4	0.2	80.0*	1.7
Cc1cc(/C=C2\C(=O)NC(=O)N(c3ccc(F)cc3)C2=O)c(C)n1-c1cccc(C(=O)O)c1	102.2	11.4	1.1	-5.9	1.45
O=c1c2ccccc2nc(CSc2ncnc3nc[nH]c23)n1-c1ccccc1Cl	96.9	-5.2	1	-0.4	0.61
SMILES	STAT1 activator	APP 5'UTR act	FLuc stim CS	FLuc inhib CS	NF-kB neuron act
C=CCNC(=S)/N=C/c1c(O)[nH]c(=O)[nH]c1=O	96.5	2.6	1	2.5	0.97
O=c1[nH]c(=S)[nH]c(O)c1N=Nc1ccc2c(c1)OCO2	129.6*	40.2	0.5	53.4*	1.23
Cc1cc(C=C2C(=O)NC(=O)NC2=O)c(C)n1-c1ccc2c(c1)OCO2	103.8	24.7	0.4	56.5*	1.86
CC(=O)Nc1ccc(OC(=O)c2ccccc2N)cc1	104.1	19.8	0.9	7.0	0.9
O=c1c2ccccc2nc(CSc2ncnc3nc[nH]c23)n1-c1ccccc1	103.5	6.5	1.1	-6.3	3.88*
Nc1ccccc1C(=O)OCCOc1ccccc1	109.4	181.8*	0.9	14.9	6.74*
COc1ccc(OC)c(-n2c(O)c(C=NCc3ccc4c(c3)OCO4)c(=O)[nH]c2=O)c1	104.9	-7.7	1	-2.8	1.27
Cc1cccc(N/N=C(\C(N)=O)C2=NC(C)(C)Cc3ccccc32)c1	96.5	-10.5	1.1	-5.0	1.27
O=c1[nH]c(O)c(N=Nc2ccc(S(=O)(=O)N3CCOCC3)cc2)c(=O)[nH]1	99.5	-10.3	1	-3.8	1.17
NC(=S)/N=C/c1c(O)[nH]c(=O)[nH]c1=O	99.0	23.9	1	-1.9	3.4*
CNC(=O)Oc1ccc2c(c1)C(=O)c1ccccc1CO2	85.7	3.5	0.6	40.2	1
Cc1cc(/C=C2\C(=O)NC(=O)N(C)C2=O)c(C)n1-c1ccc2c(c1)OCO2	111.8	3.6	0.4	60.6*	1.16
O=C(c1ccc(Br)cc1)C12CN3CN(CN(C3)C1)C2	103.3	24.2	1	-3.0	14.1*
CCC(=O)Nc1cc(C(=O)N2CCC3(CC2)OCCO3)ccc1S(=O)(=O)c1ccc(C)cc1	99.0	.	1	-2.3	1.2
O=c1[nH]c(=O)n(-c2ccc(Cl)cc2)c(O)c1C=NCCN1CCCCC1	109.0	-6.3	1	-3.6	1.05
CN1CCN(c2c(C#N)c(C(F)(F)F)nn2C)CC1	96.6	-8.5	1	-0.2	0.98
CC(C)(C)n1cc(C(=O)c2ccc3ccccc3c2O)cn1	71.8	211.7*	0.3	68.8*	1.5
N#Cc1c(/N=C/c2ccc(O)cc2O)sc2c1C1CCN2CC1	98.8	7.6	0.6	42.9	1.27
COc1ccc(CCn2c(O)c(C=NCc3ccc4c(c3)OCO4)c(=O)[nH]c2=O)cc1OC	143.3*	14.5	1.1	-7.4	1
CN1CCN(C(=O)COc2ccc(-c3nc4ccccc4s3)cc2)CC1	55.4	135.3*	0	96.4*	4.34*
CNC(=O)Oc1cccc(-c2cn3cc(OC(=O)NC)ccc3n2)c1	107.9	14.6	0.3	73.2*	3.24
Cc1cc(/C=C2/C(=O)NC(=O)N(C)C2=O)c(C)n1-c1ccccc1	99.0	30.1	0.4	62.5*	1.1
CC(=NCCC(c1ccccc1)c1ccccc1)c1c(O)n(C)c(=O)n(C)c1=O	102.5	32.0	1.1	-9.3	0.52
